Screening results from PubChem BioAssay.
FXIa inh: human FXIa protease inhibitors, primary screen, biochemical, 1536-well. purified FXIa, Boc-Glu-Ala-Arg-AMC fluorogenic substrate. 0.14% of 220,000 active. Coagulation factor XI (Homo sapiens), P03951. inhibition, % at 5 µM;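 active = inhibition of at least 40%; inactive = inhibition below 40%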;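 also: fluorescence of freed AMC excited at 355 nm; 0% = enzyme without compound and 100% = no enzyme blank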
FXIIa inh: human FXIIa protease inhibitors, primary screen, biochemical, 1536-well. AID 800, 2007. 0.3% of 220,000 active. inhibition, % at 5 µM. purified FXIIa, Boc-QGR-AMC fluorogenic substrate, 2 h; in the data active = inhibition above about 40%;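 also: 0% = enzyme with no compound and 100% = blank without enzyme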
hK5 inh: human KLK5 protease inhibitors, primary screen, biochemical, 1536-well; Kallikrein-5 (Homo sapiens), Q9Y337; recombinant hK5, fluorogenic AMC substrate cleavage; inhibition, % at 5 µM; 0.59% of 210,000 active; AID 873, 2007;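 active = inhibition of 40% or more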;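 also: 0% = enzyme controls without compound and 100% = no-enzyme blanks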
Target sequence (Q9Y337 67-293 limits assumed): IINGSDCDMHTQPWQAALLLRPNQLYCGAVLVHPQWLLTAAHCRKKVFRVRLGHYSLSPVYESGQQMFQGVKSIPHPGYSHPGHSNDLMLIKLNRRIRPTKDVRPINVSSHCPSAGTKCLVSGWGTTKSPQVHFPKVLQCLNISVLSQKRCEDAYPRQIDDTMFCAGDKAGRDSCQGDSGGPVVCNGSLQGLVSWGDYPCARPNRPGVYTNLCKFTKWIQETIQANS
Furin inh: human furin inhibitors, primary screen, biochemical, fluorescence intensity; 0.061% of 220,000 active; P09958; purified furin, fluorogenic substrate cleavage; AID 463115, 2010; inhibition, % at 20 µM or 30 µM; in the data active = inhibition above about 25%
Thrombin inh: human alpha-thrombin inhibitors, primary screen, counter-screen for coagulation protease inhibitor project, biochemical, 1536-well, fluorogenic AMC substrate; Prothrombin (Homo sapiens), P00734; Boc-VPR-AMC fluorogenic substrate cleavage; inhibition, % at 5 µM; 0.26% of 220,000 active; AID 1046, 2008;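 active = inhibition at or above 40%; inactive = inhibition below 40%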;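 also: 0% = enzyme with no compound and 100% = wells without enzyme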
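Material: human alpha-thrombin protein; Also added: Boc-VPR-AMC substrate, 15 µM final; Timing: enzyme reaction carried out at room temperature; Signal: fluorescence, ex 355 nm, em 460 nm; Measure: % inhibition of thrombin; Controls: enzyme without compound as high, wells lacking enzyme as low.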
* = called active by the depositor; / = no result given. Most compounds without a hit are left out; they make up all but 1.1% or so of the library.

SMILES	FXIa inh	FXIIa inh	hK5 inh	Furin inh	Thrombin inh
O=C1C=C(O)c2c(O)cccc2C1=O	10.8	17.9	10.8	-14.9	55.2*
Oc1ccccc1-n1c(-c2ccccc2)ccc1-c1ccccc1	0.0	5.5	1.6	-23.2	2.5
COc1ccc(N(C(=O)c2ccco2)S(=O)(=O)c2ccc(F)cc2)cc1	9.1	14.2	0.1	-5.8	42.4*
CCCC(=O)N=C1SC2CS(=O)(=O)CC2N1c1ccc(CC)cc1 (stereo not given)	26.3	41.4*	-8.6	-21.1	-6.4
CCCOc1ccc(C2NC(=O)NC2=O)cc1 (stereo not given)	-6.0	5.1	-23.4	26.7*	-0.2
CC(C)(C)c1ccc(Cn2nnc3c(=O)[nH]c(C4CCCN(C(=O)Cc5cccs5)C4)nc32)cc1 (stereo not given)	-4.3	-5.2	-5.0	-17.9	2.1
O=C(N/C(=C/c1cccnc1)C(=O)N1CCOCC1)c1ccccc1Br	-3.9	0.9	-3.8	-17.6	-8.4
CCOC(=O)/C(C#N)=C/N=c1ccc(C)cn1C	33.0	104.2*	42.5*	-0.3	11.7
COc1ccc(/C=C(\C#N)c2n[nH]c(Cn3cncn3)n2)cc1	12.3	48.0*	21.4	12.1	4.5
O=C1CC(SCc2nc3ccccc3[nH]2)C(=O)N1c1cccc(Cl)c1 (stereo not given)	-2.6	10.3	-7.4	-0.3	0.4
Cn1c(=O)c2c(nc(N/N=C/c3cccs3)n2C)n(C)c1=O	4.3	9.1	-7.3	13.4	-3.8
NC(=O)c1ccccc1N/C=C/C(=O)c1cccs1	5.9	12.7	-4.1	-22.4	4.6
CS(=O)(=O)N(Cc1ccco1)CC(O)Cn1c2ccccc2c2ccccc21 (stereo not given)	13.1	1.7	43.6*	-13.4	38.2
